Columns and labels:
[1] = target: T1, Muscarinic acetylcholine receptor M5 (Homo sapiens, UniProt P08912); assay: Positive allosteric modulator activity at human muscarinic acetylcholine receptor subtype 5 expressed in CHO cells by calcium mobilization assay; assay type: functional, cell-based; conditions: read-out: EC50
T1 sequence (P08912 whole entry): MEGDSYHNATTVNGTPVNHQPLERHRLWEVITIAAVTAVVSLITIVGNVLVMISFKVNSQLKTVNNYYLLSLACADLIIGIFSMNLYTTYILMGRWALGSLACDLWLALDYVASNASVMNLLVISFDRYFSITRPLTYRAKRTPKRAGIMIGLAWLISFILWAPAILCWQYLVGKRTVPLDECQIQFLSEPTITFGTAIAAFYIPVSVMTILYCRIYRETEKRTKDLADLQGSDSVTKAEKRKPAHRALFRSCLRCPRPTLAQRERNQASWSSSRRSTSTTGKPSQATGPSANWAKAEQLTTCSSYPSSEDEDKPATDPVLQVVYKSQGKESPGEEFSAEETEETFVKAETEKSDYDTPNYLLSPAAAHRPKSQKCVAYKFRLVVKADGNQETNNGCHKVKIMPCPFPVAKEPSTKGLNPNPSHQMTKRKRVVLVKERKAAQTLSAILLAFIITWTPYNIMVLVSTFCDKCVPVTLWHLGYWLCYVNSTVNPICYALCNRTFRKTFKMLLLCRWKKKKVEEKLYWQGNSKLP

[2] = target: T2, Muscarinic acetylcholine receptor M5 (Homo sapiens) (UniProt P08912); assay: Positive allosteric modulator activity at human muscarinic acetylcholine receptor subtype 5 expressed in CHO cells by calcium mobilization assay relative to acetylcholine; assay type: functional, cell-based
T2 sequence (whole entry): T1 sequence (P08912 whole entry)

[3] = target: T3, Muscarinic acetylcholine receptor M4 (Homo sapiens, UniProt P08173); assay: Activity at human muscarinic acetylcholine receptor subtype 4 expressed in CHO cells co-transfected with chimeric Gqi5 by calcium mobilization assay; assay type: functional, cell-based
T3 sequence (P08173 whole entry): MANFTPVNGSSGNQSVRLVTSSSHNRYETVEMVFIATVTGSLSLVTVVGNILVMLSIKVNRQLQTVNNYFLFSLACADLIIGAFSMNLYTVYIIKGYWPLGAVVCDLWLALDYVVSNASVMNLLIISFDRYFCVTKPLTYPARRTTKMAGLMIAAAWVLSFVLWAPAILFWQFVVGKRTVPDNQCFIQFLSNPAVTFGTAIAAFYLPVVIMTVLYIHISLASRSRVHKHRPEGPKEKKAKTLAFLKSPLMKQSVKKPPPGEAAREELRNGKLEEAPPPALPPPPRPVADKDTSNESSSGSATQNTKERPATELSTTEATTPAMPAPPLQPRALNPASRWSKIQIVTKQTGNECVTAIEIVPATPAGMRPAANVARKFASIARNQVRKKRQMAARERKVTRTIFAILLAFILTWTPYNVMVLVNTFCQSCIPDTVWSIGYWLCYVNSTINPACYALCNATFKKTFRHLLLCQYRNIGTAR
How it was run: (§1)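 Muscarinic subtype selectivity by fluorescence calcium mobilization in highly expressing CHO lines with similar receptor levels; Gi/o-coupled M2 and M4 cells co-transfected with chimeric Gqi5 to couple to Ca2+ mobilization. Read-outs are PAM EC50 and ACh max response. Mean ± SEM of at least three independent determinations.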

[4] = target: Muscarinic acetylcholine receptor M3 (Homo sapiens, UniProt P20309); assay: Activity at human muscarinic acetylcholine receptor subtype 3 expressed in CHO cells by calcium mobilization assay; assay type: functional, cell-based; how it was run: as §1
Chain of Muscarinic acetylcholine receptor M3 (P20309 whole entry): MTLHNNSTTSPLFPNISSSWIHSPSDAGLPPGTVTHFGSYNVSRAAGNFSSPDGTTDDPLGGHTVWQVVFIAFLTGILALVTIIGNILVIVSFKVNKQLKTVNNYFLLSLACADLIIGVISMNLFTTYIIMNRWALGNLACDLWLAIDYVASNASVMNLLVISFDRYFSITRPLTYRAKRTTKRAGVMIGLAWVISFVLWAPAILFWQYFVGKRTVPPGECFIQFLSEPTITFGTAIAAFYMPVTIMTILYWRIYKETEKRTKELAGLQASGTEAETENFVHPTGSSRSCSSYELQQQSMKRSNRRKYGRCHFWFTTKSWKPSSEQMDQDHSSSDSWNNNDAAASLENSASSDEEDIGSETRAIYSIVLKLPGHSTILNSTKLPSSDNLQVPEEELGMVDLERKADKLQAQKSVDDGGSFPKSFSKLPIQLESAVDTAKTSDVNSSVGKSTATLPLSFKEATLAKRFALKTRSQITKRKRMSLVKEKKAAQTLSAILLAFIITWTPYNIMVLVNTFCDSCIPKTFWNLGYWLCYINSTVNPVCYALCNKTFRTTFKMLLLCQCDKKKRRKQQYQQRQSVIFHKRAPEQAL

[5] = target: T4, Muscarinic acetylcholine receptor M1 (Homo sapiens, UniProt P11229); assay: Activity at human muscarinic acetylcholine receptor subtype 1 expressed in CHO cells by calcium mobilization assay; assay type: functional, cell-based; how it was run: as §1
T4 sequence (P11229 whole entry): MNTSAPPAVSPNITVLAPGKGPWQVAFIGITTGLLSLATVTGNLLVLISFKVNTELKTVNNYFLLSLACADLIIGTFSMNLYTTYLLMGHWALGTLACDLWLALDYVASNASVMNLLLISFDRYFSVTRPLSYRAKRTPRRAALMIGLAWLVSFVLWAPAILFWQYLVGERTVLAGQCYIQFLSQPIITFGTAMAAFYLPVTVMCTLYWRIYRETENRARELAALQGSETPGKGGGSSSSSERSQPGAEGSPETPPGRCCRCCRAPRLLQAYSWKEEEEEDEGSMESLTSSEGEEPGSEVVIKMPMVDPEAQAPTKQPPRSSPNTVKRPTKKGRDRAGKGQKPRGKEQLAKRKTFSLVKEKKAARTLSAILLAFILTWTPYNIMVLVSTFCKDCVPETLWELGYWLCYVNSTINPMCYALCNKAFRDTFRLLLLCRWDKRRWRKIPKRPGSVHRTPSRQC

Homo sapiens = organism: Homo sapiens; assay: Selectivity index, ratio of EC50 for human muscarinic acetylcholine receptor subtype 1 to EC50 for human muscarinic acetylcholine receptor subtype 5
[6] = target: T2, Muscarinic acetylcholine receptor M5 (Homo sapiens); assay: Displacement of [3H]NMS from human muscarinic acetylcholine receptor subtype 5 expressed in CHO cell membranes assessed as radioligand binding level by scintillation counting method
[7] = target: Cannabinoid receptor 1 (Homo sapiens) (UniProt P21554); assay: Displacement of radioligand from human CB1 receptor at 10 uM
Chain of Cannabinoid receptor 1 (Homo sapiens) (P21554 whole entry): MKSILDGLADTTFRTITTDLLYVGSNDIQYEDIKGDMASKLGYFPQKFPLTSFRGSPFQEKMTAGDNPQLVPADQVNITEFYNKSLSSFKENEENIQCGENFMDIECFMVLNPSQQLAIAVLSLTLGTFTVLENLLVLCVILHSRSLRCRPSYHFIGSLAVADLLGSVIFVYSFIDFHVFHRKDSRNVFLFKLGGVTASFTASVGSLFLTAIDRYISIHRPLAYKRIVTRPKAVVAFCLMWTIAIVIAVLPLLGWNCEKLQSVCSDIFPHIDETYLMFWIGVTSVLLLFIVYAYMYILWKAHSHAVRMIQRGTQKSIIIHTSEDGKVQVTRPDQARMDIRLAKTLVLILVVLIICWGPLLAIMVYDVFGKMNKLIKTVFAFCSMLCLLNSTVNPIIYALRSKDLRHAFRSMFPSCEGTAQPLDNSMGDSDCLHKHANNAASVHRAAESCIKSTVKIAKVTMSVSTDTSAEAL
How it was run: (§2)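 Pan Labs lead profiling radioligand binding battery of 68 GPCRs, ion channels and transporters, with test compound present at 10 μM.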

[8] = target: Sigma non-opioid intracellular receptor 1 (Homo sapiens) (UniProt Q99720); assay: Displacement of radioligand from human sigma-1 receptor at 10 uM; how it was run: as §2
Chain of Sigma non-opioid intracellular receptor 1 (Homo sapiens) (Q99720 whole entry): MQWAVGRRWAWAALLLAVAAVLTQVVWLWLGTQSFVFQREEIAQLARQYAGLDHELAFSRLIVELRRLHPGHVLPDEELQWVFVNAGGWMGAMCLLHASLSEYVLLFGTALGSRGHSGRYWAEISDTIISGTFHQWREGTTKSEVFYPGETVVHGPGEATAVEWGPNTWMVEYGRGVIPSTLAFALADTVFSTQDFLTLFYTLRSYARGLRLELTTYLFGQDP

Plasma = assay: Fraction unbound in human plasma at 5 uM incubated for 4 hrs at 37 degC by equilibrium dialysis based LC/MS/MS analysis; assay type: ADME, cell-free
How it was run: (§3)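 Fraction unbound measured in rat and human plasma and in rat brain homogenate.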

[9] = Fraction unbound in rat brain at 5 uM incubated for 4 hrs at 37 degC by equilibrium dialysis based LC/MS/MS analysis; assay type: ADME, tissue-based; how it was run: as §3
[10] = Volume of distribution at steady state in Sprague-Dawley rat 1 mg/kg, iv administered as single dose by LC/MS/MS utilizing electrospray ionization method; assay type: ADME, organism-based; parameters: dose 1 mg/kg, route intravenous; conditions: in vivo, read-out: Vdss
Rattus norvegicus = assay: Unbound brain-to-plasma concentration ratio in Sprague-Dawley rat 1 mg/kg, iv administered as single dose after 15 mins by LC/MS/MS utilizing electrospray ionization method; assay type: ADME, organism-based; parameters: dose 1 mg/kg, route intravenous; conditions: 0.25 h
How it was run: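 Male Sprague–Dawley rats (n = 3) dosed 1 mg/kg intravenously. Brain and plasma levels at 15 min after administration give Kp. Kp,uu is the unbound brain-plasma partition coefficient.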

[11] = Apparent permeability in human Caco2 cells; assay type: ADME, cell-based; conditions: caco-2

## CCN(Cc1ccccc1C(F)(F)F)C(=O)C1CCN(S(=O)(=O)c2ccc3[nH]ncc3c2)CC1
[1]
  EC50: 0.19 µM
[2]
  %max: 96%
[3]
  EC50: > 30 µM
[4]
  EC50: 2.1 µM
[5]
  EC50: 5.4 µM
Homo sapiens
  Ratio EC50: > 10
[6]
  %max: 97.1%
[7]
  inhibition: 50%
[8]
  inhibition: 53%
Plasma
  Fu: 0.015
[9]
  Fu: 0.011
[10]
  Vd: 1.6 L/kg
Rattus norvegicus
  K(p,uu,brain): 0.28
[11]
  Papp: 2.5 ×10⁻⁵ cm/s

— ChEMBL document CHEMBL3352313 (J Med Chem, 2014)
